Laboratory results from ChEMBL document CHEMBL4251591, “Primaquine hybrids as promising antimycobacterial and antimalarial agents” (Eur J Med Chem, 2018).
Converted amounts (≈) assume the structure as drawn.

Legend:
Mycobacterium avium = assay: Antimycobacterial activity against Mycobacterium avium subsp. paratuberculosis CIT03 clinical isolate after 11 days by Alamar Blue assay; type: functional; settings: CIT03, 264 h
[1] = system: Mycobacterium avium complex sp.; assay: Antimycobacterial activity against Mycobacterium avium complex CIT19/06 clinical isolate after 5 days by Alamar Blue assay; type: functional; settings: CIT19/06, 120 h
[2] = system: Mycobacterium tuberculosis; assay: Antimycobacterial activity against Mycobacterium tuberculosis H37Ra ATCC 25177 after 7 days by Alamar Blue assay; type: functional; settings: H37Ra ATCC 25177, 168 h
Procedure, shortened: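 Log-phase culture washed and resuspended in supplemented Middlebrook 7H9GC broth, adjusted to McFarland No. 1, then diluted 1:20. Equal volumes of culture and DMSO-prepared compound dilutions were tested in duplicate for 7 days. 10% AlamarBlue was added, with 570/600 nm readings for background and after 24 h reincubation. Blue meant no growth, pink meant growth. MIC was the lowest concentration without visible growth.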

L6 = assay: Cytotoxicity against rat L6 cells after 70 hrs by Alamar Blue-based assay; type: cell-based; settings: L6, 70 h
Procedure, shortened: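 Rat skeletal myoblast L-6 cells, 4000 per well, in RPMI 1640 with 10% FBS and L-glutamine. Eleven 3-fold serial dilutions spanning 100 to 0.002 were tested for 70 h. Alamar Blue was then added for 2 h and fluorescence read at ex 536 / em 588 nm. IC50 came from linear regression of sigmoid curves, averaged over two replicate experiments, with podophyllotoxin as control.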

Plasmodium berghei = assay: Antimalarial activity against liver stage of firefly luciferase-expressing Plasmodium berghei infected in human HuH7 cells measured after 48 hrs post parasite addition by luciferase-based luminescence assay; type: functional, organism-based; settings: Huh-7, 48 h
Procedure, shortened: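 HuH7 hepatoma cells seeded at 1.0 × 10^4 per well the day before infection. Drug-containing medium was added 1 h before 1.0 × 10^4 sporozoites, followed by centrifugation at 1800 × g for 5 min. Infection load was read by bioluminescence 48 h later, and host viability by CellTiter-Blue. IC50 came from nonlinear regression of normalized dose-response curves.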

Compound | MIC (Mycobacterium avium) [µg/mL] | MIC [1] [µg/mL] | MIC [2] [µg/mL] | IC50 (L6) [µg/mL] | IC50 (Plasmodium berghei) [nM]
COc1cc(NC(C)CCCNC(=O)Nc2cccc(O)c2)c2ncccc2c1 (centres undefined) | 16 (≈ 40.6 µM) | 16 (≈ 40.6 µM) | 8 (≈ 20.3 µM) | 38 (≈ 96.3 µM) | 
COc1cc(NC(C)CCCNC(=O)Nc2cccc(F)c2)c2ncccc2c1 (centres undefined) | 4 (≈ 10.1 µM) | 8 (≈ 20.2 µM) | 2 (≈ 5.04 µM) | 9.18 (≈ 23.2 µM) | 
COc1cc(NC(C)CCCNC(=O)NNC(=O)Nc2ccc(O)cc2)c2ncccc2c1 (centres undefined) | 128 (≈ 283 µM) | 256 (≈ 566 µM) | 128 (≈ 283 µM) |  | 
COc1cc(NC(C)CCCNC(=O)NNC(=O)Nc2cccc(C(F)(F)F)c2)c2ncccc2c1 (centres undefined) | 128 (≈ 254 µM) | 128 (≈ 254 µM) | 128 (≈ 254 µM) |  | 
COc1cc(NC(C)CCCNC(=O)Nc2ccc(F)cc2)c2ncccc2c1 (centres undefined) | 16 (≈ 40.4 µM) | 16 (≈ 40.4 µM) | 8 (≈ 20.2 µM) | 9.3 (≈ 23.5 µM) | 
COc1cc(NC(C)CCCNC(=O)Nc2ccc(Cl)cc2)c2ncccc2c1 (centres undefined) | 32 (≈ 77.5 µM) | 64 (≈ 155 µM) | 16 (≈ 38.7 µM) |  | 
COc1cc(NC(C)CCCNC(=O)/C=C/c2cc(C(F)(F)F)cc(C(F)(F)F)c2)c2ncccc2c1 (centres undefined) | 16 (≈ 30.4 µM) | 64 (≈ 122 µM) | 16 (≈ 30.4 µM) |  | 2390
COc1cc(NC(C)CCCNC(=O)/C=C/c2ccc(OC)c(OC)c2)c2ncccc2c1 (centres undefined) | 128 (≈ 285 µM) | 256 (≈ 569 µM) | 128 (≈ 285 µM) | > 100 | 
COc1cc(NC(C)CCCNC(=O)NNC(=O)NCCc2ccccc2)c2ncccc2c1 (centres undefined) | 128 (≈ 276 µM) | 256 (≈ 551 µM) | 128 (≈ 276 µM) |  | 
COc1cc(NC(C)CCCNC(=O)/C(C)=C/c2ccccc2)c2ncccc2c1 (centres undefined) |  |  |  | > 100 | 724
COc1cc(NC(C)CCCNC(=O)/C=C/c2cccc(C(F)(F)F)c2)c2ncccc2c1 (centres undefined) | 32 (≈ 69.9 µM) | 128 (≈ 280 µM) | 32 (≈ 69.9 µM) |  | 
COc1cc(NC(C)CCCNC(=O)NNC(=O)NCc2ccccc2)c2ncccc2c1 (centres undefined) | 128 (≈ 284 µM) | 256 (≈ 568 µM) | 128 (≈ 284 µM) |  | 
COc1cc(NC(C)CCCNC(=O)/C=C/c2ccc(C(F)(F)F)cc2)c2ncccc2c1 (centres undefined) | 64 (≈ 140 µM) | 128 (≈ 280 µM) | 32 (≈ 69.9 µM) |  | 
COc1cc(NC(C)CCCNC(=O)/C=C/c2cc(OC)c(OC)c(OC)c2)c2ncccc2c1 (centres undefined) | 256 (≈ 534 µM) | 256 (≈ 534 µM) | 256 (≈ 534 µM) | > 100 | 
COc1cc(NC(C)CCCNC(=O)/C=C/c2ccccc2F)c2ncccc2c1 (centres undefined) | 64 (≈ 157 µM) | 128 (≈ 314 µM) | 32 (≈ 78.5 µM) | 1.5 (≈ 3.68 µM) | 
COc1cc(NC(C)CCCNC(=O)/C=C/c2ccc3c(c2)OCO3)c2ncccc2c1 (centres undefined) | 64 (≈ 148 µM) | 64 (≈ 148 µM) | 64 (≈ 148 µM) |  | 
COc1cc(NC(C)CCCNC(=O)NNC(=O)NC(c2ccccc2)(c2ccccc2)c2ccccc2)c2ncccc2c1 (centres undefined) | 128 (≈ 212 µM) | 128 (≈ 212 µM) | 128 (≈ 212 µM) | > 65 | 
COc1cc(NC(C)CCCNC(=O)NNC(=O)Nc2cccc(Br)c2)c2ncccc2c1 (centres undefined) | 128 (≈ 248 µM) | 256 (≈ 497 µM) | 128 (≈ 248 µM) | 20 (≈ 38.8 µM) | 182
COc1cc(NC(C)CCCNC(=O)NC2CCCCC2)c2ncccc2c1 (centres undefined) | 16 (≈ 41.6 µM) | 32 (≈ 83.2 µM) | 16 (≈ 41.6 µM) |  | 
COc1cc(NC(C)CCCNC(=O)NC2CCCC2)c2ncccc2c1 (centres undefined) | 16 (≈ 43.2 µM) | 32 (≈ 86.4 µM) | 16 (≈ 43.2 µM) |  | 
COc1cc(NC(C)CCCNC(=O)NCc2ccncc2)c2ncccc2c1 (centres undefined) | 32 (≈ 81.3 µM) | 32 (≈ 81.3 µM) | 32 (≈ 81.3 µM) |  | 
COc1cc(NC(C)CCCNC(=O)NCCO)c2ncccc2c1 (centres undefined) | 64 (≈ 185 µM) | 64 (≈ 185 µM) | 32 (≈ 92.4 µM) |  | 
COc1cc(NC(C)CCCNC(=O)NCCCO)c2ncccc2c1 (centres undefined) | 64 (≈ 178 µM) | 64 (≈ 178 µM) | 64 (≈ 178 µM) |  | 
O=C(O)c1cn(C2CC2)c2cc(N3CCNCC3)c(F)cc2c1=O [CIPROFLOXACIN] |  |  | 16 (≈ 48.3 µM) |  | 
NNC(=O)c1ccncc1 [ISONIAZID] | > 256 | > 256 | 5 (≈ 36.5 µM) |  | 
COc1cc([C@@H]2c3cc4c(cc3[C@H](O)[C@H]3COC(=O)[C@H]23)OCO4)cc(OC)c1OC [PODOFILOX] |  |  |  | 0.007 (≈ 0.0169 µM) | 
COc1cc(NC(C)CCCN)c2ncccc2c1.O=P(O)(O)O.O=P(O)(O)O (centres undefined) [PRIMAQUINE PHOSPHATE] | 32 | 32 | 32 |  | 
CO[C@H]1/C=C/O[C@@]2(C)Oc3c(C)c(O)c4c(O)c(c(/C=N/N5CCN(C)CC5)c(O)c4c3C2=O)NC(=O)/C(C)=C\C=C\[C@H](C)[C@H](O)[C@@H](C)[C@@H](O)[C@@H](C)[C@H](OC(C)=O)[C@@H]1C [RIFAMPIN] | 90 (≈ 109 µM) | 30 (≈ 36.5 µM) | 8 (≈ 9.72 µM) |  | 
